The text below walks through data of ChEMBL document CHEMBL1127326, “Antitumor agents. 148. Synthesis and biological evaluation of novel 4 beta-amino derivatives of etoposide with better pharmacological profiles” (1994).

In assay [1] the test system is Tumor Cell line. Kind of assay: Drug molar concentration required to inhibit 50% of human tumor cell growth. Type of assay: functional. Put shortly: (§1)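 NCI panel of 54 human tumor lines from eight cancer types, mostly seeded at 20 000 cells/well. Cells were preincubated 24 h without drug, then exposed to five 10-fold dilutions for 48 h, fixed and stained with sulforhodamine B, and read spectrophotometrically. Versus control, GI50 (50% growth inhibition), TGI (0% growth) and LC50 (−50% growth) were calculated; mean graph midpoints average all lines.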

The subject of assay [2] is Tumor Cell line. Briefly: Drug concentration required to inhibit total cell growth. The conditions noted are these: read-out: Log TGI (converted). Type of assay: functional, Homo sapiens. Put shortly: as §1
Assay [3] has as its system Tumor Cell line. Kind of assay: Drug concentration required to cause 50% cell death. It is filed as functional, Homo sapiens. In outline: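 NCI in vitro panel of 54 human tumor cell lines from eight cancer types, mostly seeded at 20 000 cells/well and preincubated 24 h without drug. Five 10-fold dilutions were then added for a further 48 h. Cells were fixed in situ and stained with sulforhodamine B, and bound dye was read spectrophotometrically. LC50 (−50% growth versus control) was taken from five-point dose-response curves and reported as the log10 mean-graph midpoint across lines.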

The next assay relates to KB. Briefly: Cytotoxicity against KB cells after a 3 day incubation. Type of assay: functional, Homo sapiens. The conditions noted are these: read-out: ID50 (the source's name). Put shortly: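 KB cells (parental ATCC line and resistant variants) exposed to drug at five concentrations […] for 3 days. ID50 is the concentration giving 50% reduction in cell number, derived from the degree of inhibition at the five concentrations.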

Assay [4] addresses T1, DNA topoisomerase II (Homo sapiens) (UniProt P11388+Q02880). Kind of assay: 50% inhibition of human DNA topoisomerase II. It is filed as protein assay.
A further assay relates to Nucleic Acid. Briefly: Percentage inhibition of cellular protein-DNA complex formation. It is filed as functional. The following applies: Homo sapiens.
The target of assay [5] is T1, DNA topoisomerase II (Homo sapiens). Kind of assay: inhibition of human DNA topoisomerase II. It is filed as protein assay.
For assay [6], the system named is Tumor Cell line. Kind of assay: 50% of human tumor cell growth. Type of assay: functional. Put shortly:
as §1

pIC50: −log10 of the molar value. Values joined by “and” are separate entries in the source; they are usually repeats but may differ in a detail not shown here. Identical values can stand only once. Some results are limits rather than exact numbers.

As usually defined, the GI50 is the concentration that inhibits growth by half. Higher therefore signals less potent growth inhibition. As a reminder, the TGI is the concentration giving total growth inhibition. What is called LC50 is the concentration that kills 50% of the test population. High values mean a less lethal substance, low ones a more lethal substance. Take `COc1cc([C@@H]2c3cc4c(cc3[C@@H](NCCCN(C)C)[C@H]3COC(=O)[C@H]23)OCO4)cc(OC)c1O` [listing 1 of 2 here]: the GI50 with Tumor Cell line [1] (Homo sapiens, Tumor Cell line) was 0.55 µM. Besides, the TGI with Tumor Cell line [2] (Homo sapiens, Tumor Cell line) was 2.82 µM. Moreover, the LC50 with Tumor Cell line [3] (Homo sapiens, Tumor Cell line) is 13.5 µM. For the same compound, the pIC50 in the assay on KB was 5.94.

As for `COc1cc([C@@H]2c3cc4c(cc3[C@@H](Nc3ccc(C(=O)O)cc3)[C@H]3COC(=O)[C@H]23)OCO4)cc(OC)c1O` [listing 1 of 2 here], in assay [4], the ID50 was > 100 µM. Further, in the assay with Nucleic Acid, the Complex formation is > 6.9% and 1.9%.

With `COc1cc([C@@H]2c3cc4c(cc3[C@@H](NCCN3CCCCC3)[C@H]3COC(=O)[C@H]23)OCO4)cc(OC)c1O` [listing 1 of 3 here], the Complex formation in the assay with Nucleic Acid was 183% and 190%. Moreover, in assay [5], the ID50 is 50 µM and 25 µM.

On to `COc1cc([C@@H]2c3cc4c(cc3[C@@H](NCCN3CCOCC3)[C@H]3COC(=O)[C@H]23)OCO4)cc(OC)c1O` [listing 1 of 3 here], for which the ID50 in assay [4] worked out at 50 µM.

`COc1cc([C@@H]2c3cc4c(cc3[C@@H](NCCN3CCOCC3)[C@H]3COC(=O)[C@H]23)OCO4)cc(OC)c1O` [listing 2 of 3 here] showed a GI50 in the assay with Tumor Cell line [1] (Homo sapiens, Tumor Cell line) of 2.45 µM. Moreover, in the assay with Tumor Cell line [2] (Homo sapiens, Tumor Cell line), the TGI was 10 µM. Moreover, in the assay on KB (Homo sapiens, KB, 72 h), the pIC50 is 5.40.

Take `COc1cc([C@@H]2c3cc4c(cc3[C@@H](NCCN3CCCCC3)[C@H]3COC(=O)[C@H]23)OCO4)cc(OC)c1O` [listing 2 of 3 here]: the TGI in the assay on Tumor Cell line [2] is 3.31 µM. In the assay with Tumor Cell line [3], the LC50 is 30.9 µM. The pIC50 in the assay with KB is 5.85. Besides, in the assay with Tumor Cell line [6], the GI50 is 0.372 µM.

Turning to `COc1cc([C@@H]2c3cc4c(cc3[C@@H](NCCN3CCOCC3)[C@H]3COC(=O)[C@H]23)OCO4)cc(OC)c1O` [listing 3 of 3 here], growth in the assay on Tumor Cell line [1] was halved (GI50) at 1.82 µM. Further, in the assay on Tumor Cell line [2], the TGI was 11.5 µM. Also, in the assay on KB, the pIC50 is 5.70.

For `COc1cc([C@@H]2c3cc4c(cc3[C@@H](NCCCN(C)C)[C@H]3COC(=O)[C@H]23)OCO4)cc(OC)c1O` [listing 2 of 2 here], in assay [4], the ID50 was 25 µM. The Complex formation with Nucleic Acid was 179% and 186%.

In the assay on Tumor Cell line [1] (Homo sapiens, Tumor Cell line), `COc1cc([C@@H]2c3cc4c(cc3[C@@H](NCCN3CCCCC3)[C@H]3COC(=O)[C@H]23)OCO4)cc(OC)c1O` [listing 3 of 3 here] had a GI50 of 0.427 µM. In addition, the TGI in the assay with Tumor Cell line [2] (Homo sapiens, Tumor Cell line) is 3.72 µM. The LC50 with Tumor Cell line [3] (Homo sapiens, Tumor Cell line) is 36.3 µM. Besides, the pIC50 with KB (Homo sapiens, KB, 72 h) was 5.80.

For `COc1cc([C@@H]2c3cc4c(cc3[C@@H](NCCN(C)C)[C@H]3COC(=O)[C@H]23)OCO4)cc(OC)c1O`, halving of growth with Tumor Cell line [1] (Homo sapiens, Tumor Cell line) (GI50) required 0.263 µM. Further, the TGI in the assay on Tumor Cell line [2] (Homo sapiens, Tumor Cell line) was 2.51 µM. In the assay with Tumor Cell line [3] (Homo sapiens, Tumor Cell line), this compound gave an LC50 of 21.9 µM.

In turn, `COc1cc([C@@H]2c3cc4c(cc3[C@@H](Nc3ccc(C(=O)O)cc3)[C@H]3COC(=O)[C@H]23)OCO4)cc(OC)c1O` [listing 2 of 2 here] had a GI50 with Tumor Cell line [1] (Homo sapiens, Tumor Cell line) of 8.51 µM. In addition, the TGI in the assay with Tumor Cell line [2] was 15.8 µM. For the same compound, in the assay on KB (Homo sapiens, KB, 72 h), the pIC50 is < 5.40.
